Our source for the IC50 values is BindingDB's records for doi:10.1016/j.bmc.2010.02.001 (University of Alberta, 2010).

The target in the assay is LL-diaminopimelate aminotransferase, chloroplastic (Arabidopsis thaliana, UniProt Q93ZN9). Put plainly: Inhibition of Arabidopsis thaliana LL-DAP-AT expressed in Escherichia coli by aminobenzaldehyde-based assay. An outline of the steps:
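Recombinant C-terminal His6-tagged enzyme in 1 mL cells at 0.0043 mg/mL final. Final substrates: 8.5 mM 2-oxoglutarate, 7 mM 2-aminobenzaldehyde, 2.0 mM LL-DAP (racemic DAP), in 100 mM HEPES-KOH pH 7.6. Inhibitor in DMSO at 200, 100, 50, 25, 10 and 5 µM final. A440 read every 2 min for 200 min. Initial slopes compared with the DMSO control gave percentage inhibition, from which IC50 was calculated.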

A word on the IC50: it is the point on the concentration scale where inhibition reaches its midpoint. Read a high IC50 as a need for much substance.

Chain of LL-diaminopimelate aminotransferase, chloroplastic (Q93ZN9 whole entry): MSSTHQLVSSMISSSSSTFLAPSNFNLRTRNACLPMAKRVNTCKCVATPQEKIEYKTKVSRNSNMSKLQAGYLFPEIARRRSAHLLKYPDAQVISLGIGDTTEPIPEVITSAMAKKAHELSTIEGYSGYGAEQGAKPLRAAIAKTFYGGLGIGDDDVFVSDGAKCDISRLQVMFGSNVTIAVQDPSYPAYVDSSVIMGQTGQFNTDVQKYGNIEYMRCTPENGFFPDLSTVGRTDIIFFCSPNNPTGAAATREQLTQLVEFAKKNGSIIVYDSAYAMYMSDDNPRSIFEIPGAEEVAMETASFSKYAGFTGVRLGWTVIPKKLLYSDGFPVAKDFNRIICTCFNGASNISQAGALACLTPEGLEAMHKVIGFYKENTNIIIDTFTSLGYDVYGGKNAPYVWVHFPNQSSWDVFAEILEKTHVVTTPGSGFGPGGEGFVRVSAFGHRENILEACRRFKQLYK

Consider `NC(N=NCc1ccc(-c2cccc([N+](=O)[O-])c2)o1)=N[N+](=O)[O-]` [N'-nitro-2-((5-(3-nitrophenyl)furan-2-yl)methylene)hydrazinecarboximidamide], for which the IC50 was > 200 µM.
